EBNA-1 inh = EBNA-1 DNA-binding inhibitors, primary screen, biochemical, fluorescence polarization | inhibition, % at 14.8 µM | hit rate 0.34% among 300,000; in the data active = inhibition above about 28%
PP1 inh = PP1-alpha phosphatase inhibitors, primary screen, counter-screen for PP5 inhibitor project, biochemical, fluorescence, OMFP substrate, single point | Serine/threonine-protein phosphatase PP1-alpha catalytic subunit (Homo sapiens), P62136 | purified PP1alpha | inhibition, % at 6.7 µM | hit rate 0.9% among 320,000 | AID 2235, 2010;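 active = inhibition above the mean inhibition of all tested compounds plus 3 SD, computed separately for each screening campaign, cut at about 15% in these data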
Target sequence (P62136 whole entry, looked up): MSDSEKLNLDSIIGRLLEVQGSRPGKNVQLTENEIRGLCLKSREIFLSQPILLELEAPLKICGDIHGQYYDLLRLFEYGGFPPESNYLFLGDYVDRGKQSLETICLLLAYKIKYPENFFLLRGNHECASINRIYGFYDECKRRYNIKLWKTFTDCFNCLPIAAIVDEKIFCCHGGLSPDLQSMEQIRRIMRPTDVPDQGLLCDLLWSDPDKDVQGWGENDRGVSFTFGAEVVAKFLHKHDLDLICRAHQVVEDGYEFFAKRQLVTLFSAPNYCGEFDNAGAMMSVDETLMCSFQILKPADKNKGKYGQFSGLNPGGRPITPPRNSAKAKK
ZTA DNA inh = counter-screen for EBNA-1 inhibitors: inhibitors of Epstein-Barr virus ZTA | inhibition, % at 11 µM | ZTA-DNA binding, fluorescence polarization | P03206 | AID 2234 | hit rate 0.15% among 320,000; in the data active = inhibition above about 33%
Target sequence (P03206 whole entry, looked up): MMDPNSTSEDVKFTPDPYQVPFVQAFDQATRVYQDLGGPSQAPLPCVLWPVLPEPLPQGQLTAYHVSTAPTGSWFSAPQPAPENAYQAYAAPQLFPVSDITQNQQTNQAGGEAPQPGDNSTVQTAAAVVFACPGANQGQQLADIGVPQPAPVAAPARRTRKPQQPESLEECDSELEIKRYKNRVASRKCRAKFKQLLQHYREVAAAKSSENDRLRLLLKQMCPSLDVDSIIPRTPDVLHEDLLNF
core dimer inh = inhibitors of HCV core protein dimerization, primary screen, biochemical, TR-FRET, high-throughput; TR-FRET GST/Flag-core106 dimerization, 1536-well; inhibition, % at 5 µM; hit rate 0.33% among 300,000;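 active = inhibition above the mean of all tested compounds plus 3 SD, set per screening campaign, cut at about 45% in these data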
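assay system = GST-tagged and Flag-tagged HCV core protein residues 1-106 | controls = unlabelled core106 and no-GST-core106 wells | incubation = compound-protein-antibody incubation 4 h at 22.5 °C | probe or stimulus = Eu donor and XL665 acceptor anti-tag antibodies | read-out = % inhibition based on acceptor/donor emission ratio | signal = TR-FRET 671 and 617 nm emission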
NS3 helicase inh = inhibitors of HCV NS3 helicase, primary screen, biochemical, Cy5 molecular beacon fluorescence; hit rate 0.56% among 290,000; inhibition, % at 10.9 µM; NS3 helicase DNA unwinding; AID 1800, 2009;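 active = inhibition above the mean of all tested compounds plus 3 SD, set per campaign, cut at about 35% in these data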
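Measured by: Cy5 fluorescence, 0 and 60 min reads / Assay system: NS3 helicase fragment of HCV / Control set: low DMSO, high thioflavine S at 110 µM / Times: 1 h reaction at 25 °C, ATP-initiated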
EBNA-1 confirm = EBNA-1 DNA-binding inhibitors, retest, confirmation, biochemical, fluorescence polarization, triplicate; shares compounds with EBNA-1 inh; Recombinant EBNA-1 DBD, Cy5-DNA fluorescence polarization; hit rate 35% among 830; inhibition, % at 14.8 µM;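 active = mean inhibition across replicates above a set limit taken from the earlier primary screen, cut at about 28% in these data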
ZTA DNA inh trip = EBV Zta DNA binding inhibitors, counter-screen for EBNA-1 inhibitor project, biochemical, fluorescence polarization, triplicate. shares compounds with EBNA-1 inh. Zta-ZRE DNA binding, Cy5 fluorescence polarization. inhibition, % at 11.1 µM. 830 tested, under 10 active. AID 2328, 2010;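 active = mean inhibition over triplicates above a set limit taken from the primary EBNA-1 screen, cut at about 37% in these data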;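 note: purified full length Zta protein with Cy5 labeled ZRE DNA probe; inhibitors lower polarization by freeing the labeled DNA probe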
Numbers stand for hits; - = inactive; . = not tested or not shown; + = active, no number. Only some compounds are listed: those with a hit (about 1.9% of all), similar ones and a draw of the others.

SMILES	EBNA-1 inh	PP1 inh	ZTA DNA inh	core dimer inh	NS3 helicase inh	EBNA-1 confirm	ZTA DNA inh trip
CC(C)N1C(=O)/C(=C\c2nc3ccccc3c(=O)[nH]2)c2ccccc21	-	-	-	-	-	.	.
CCOC(=O)c1oc2ccccc2c1NC(=O)c1ccc(S(=O)(=O)N(C)C)cc1	47.5	-	-	-	-	52.0	-
C=CCOc1ccc(/C=C/C(=O)OCC(=O)N2CCC(c3ccccc3)=N2)cc1	.	-	-	.	.	.	.
O=C1CC(C(=O)N2CCc3ccccc32)CN1c1cccc(C(F)(F)F)c1 (stereo not given)	.	-	-	.	.	.	.
Cc1ccc(-c2csc(NC(=O)CSc3ncn(-c4ccccc4)n3)n2)cc1	41	-	-	-	-	-	-
COc1ccc(-n2c(-c3ccc(Cl)cc3)c[n+]3c2CCc2ccccc2-3)cc1	-	-	-	-	-	.	.
CC(C)Cn1c(N)c(C(=O)COC(=O)c2ccc3c(c2)OCCO3)c(=O)n(C)c1=O	29	-	-	-	-	32	-
Cc1ccc2nc(SCC(=O)NCc3ccco3)c(C#N)cc2c1	-	-	-	-	-	.	.
CC(C)c1nnc(NC(=O)CCC(=O)NC2CC2)s1	-	-	-	-	-	.	.
COc1ccc(NC(=S)Nc2cc(-c3ccccc3)[nH]n2)cc1Cl	36	-	-	-	-	-	-
COc1cc(NC(=O)NCC2CCN(Cc3ccccc3C)CC2)cc(OC)c1OC	.	.	.	.	-	.	.
CCCn1ncc(CN2CCC(CO)(CC3CCCCO3)CC2)c1C (stereo not given)	-	-	-	-	-	.	.
CCc1cccc(C)c1NC(=O)C1C2CCC(O2)C1C(=O)O (stereo not given)	-	-	-	-	-	.	.
CCOc1ccccc1N(CC(=O)Nc1ccc(OC)cc1)S(=O)(=O)c1ccccc1	28.1	-	-	-	-	-	-
O=C1CS/C(=N/N=C/c2ccccc2)N1c1ccc(O)cc1	-	-	-	-	-	.	.
Cc1nn(CC(=O)N2c3ccccc3NC(=O)C2(C)C)c(C)c1[N+](=O)[O-]	-	-	-	-	-	.	.
CCCCN1C(=O)N(c2nnc(C(C)(C)C)s2)C(O)C1c1ccc(C)cc1 (stereo not given)	-	-	-	-	-	.	.
Cc1cc(C)cc(OCCNC(=O)c2cc(S(=O)(=O)N3CCOCC3)ccc2F)c1	-	-	-	-	-	.	.
Cc1ccc(-c2nnc(NCc3nc4ccccc4[nH]3)c3ccccc23)cc1S(=O)(=O)N(C)C	93.3	-	-	-	-	36.9	-
CCn1c(=O)c(C(=O)NCc2ccc(F)cc2)c(O)c2ccccc21	-	-	-	-	-	.	.
O=C(NCC(=O)N1CCCC1)c1ccc(Br)cc1	-	-	-	-	-	.	.
O=C(COc1ccc2c3c(c(=O)oc2c1)CCCC3)NCCCn1ccnc1	-	-	-	-	-	.	.
Cc1cccc(C(=O)Oc2ccccc2/C=N/Nc2ccc([N+](=O)[O-])cc2)c1	34.4	-	-	-	-	40.9	-
N#Cc1c2c(c(Nc3ccc(O)cc3)n3c1nc1ccccc13)CCC2	39	-	-	-	-	-	-
CCOC(=O)c1ccc(NC(=O)c2cccc(S(=O)(=O)N3c4ccccc4CC3C)c2)s1 (stereo not given)	40	-	-	-	-	-	-
SMILES	EBNA-1 inh	PP1 inh	ZTA DNA inh	core dimer inh	NS3 helicase inh	EBNA-1 confirm	ZTA DNA inh trip
CCOC(=O)CC(NC(=O)C1c2ccccc2Oc2ccccc21)c1ccccc1Cl (stereo not given)	101.6	-	-	-	-	-	-
Cc1nc2c(C(=O)NCc3ccccc3)c[nH]n2c(=O)c1Cl	-	-	-	-	-	.	.
COc1ccc(CN2CCC(n3nccc3NC(=O)CCc3ccccc3)CC2)c(C)c1C	.	.	.	.	-	.	.
COC(=O)c1cccc(S(=O)(=O)N2CCC(NC(=O)Nc3cccc(F)c3)CC2)c1	36	-	-	-	-	61	-
CCC(=O)Nc1ccc(Cl)c(NC(=S)NC(=O)c2cc3ccccc3o2)c1	38.8	-	-	-	-	-	-
CCOC(=O)N/N=C(/C)c1ccc([N+](=O)[O-])o1	36	-	-	-	-	-	-
Cc1ccc2nc(-c3ccc(NC(=O)CN4C(=O)NC(C)(c5ccc(OC(F)F)cc5)C4=O)cc3)sc2c1 (stereo not given)	39.7	-	-	-	-	-	-
O=C(Nc1cccc(-c2nnc(-c3ccco3)o2)c1)c1ccccc1	-	-	-	-	-	.	.
COC(=O)c1cc(NC(=O)Cn2c(=O)oc3ccccc32)cc(C(=O)OC)c1	65	-	-	-	-	38	-
Cc1nc2nc(-c3ccccc3)nn2c(C)c1C	+	-	-	-	.	-	-
COc1cccc(NC(=O)CN(C)C(=O)c2cc(-c3ccco3)nc3ccccc23)c1	-	-	-	-	.	.	.
CCCn1c(=O)c(Br)cn(-c2ccccc2C)c1=O	-	-	-	-	-	.	.
CCNc1c(NCC)c(=O)c1=O	-	-	-	-	-	.	.
COc1ccc(C(=O)Nc2ccccc2C(=O)NC(Cc2ccc(O)cc2)C(=O)NNC(=O)c2ccccc2)cc1 (stereo not given)	82	-	-	-	-	-	-
COc1ccc(O)c(C(=O)c2cc(C(=O)NCCc3ccccc3)c(=O)n(CCc3ccccc3)c2)c1	-	-	-	-	-	.	.
O=C(NCC1CCCO1)c1ccc(NC(=O)c2cc(F)c(F)cc2Cl)cc1 (stereo not given)	-	-	-	-	-	.	.
Cc1cccc(-c2noc(CCC(=O)Nc3ccc(C(N)=O)cc3)n2)c1	76	-	-	-	-	39	-
c1ccc2c(c1)ncc1cccn12	-	-	-	-	-	.	.
COc1ccc(NC(=O)COC(=O)c2ccc(OCc3ccccc3Cl)c(OC)c2)c(OC)c1	32	-	-	-	-	-	-
COc1ccc(Cc2nnc(NC(=O)Nc3ccccc3)s2)cc1OC	60	-	-	-	-	-	-
c1ccc(-c2csc(-c3ccc(-c4csnn4)cc3)n2)cc1	57	-	-	-	-	46	-
CCOC(=O)C1(CC2CC2)CCN(C(=O)c2cc(C3CC3)nc3ccccc23)CC1	-	-	-	-	-	.	.
O=C1/C(=C\c2ccco2)SC(=S)N1Cc1ccccc1	-	-	-	-	-	.	.
CCOc1ccc(NC(=O)CCC(=O)NNC(=O)COc2ccc(C)cc2Br)cc1	51	-	-	-	-	99	-
CN(C)S(=O)(=O)c1ccc(SCC(=O)N2CC(=O)Nc3ccccc32)nc1	.	-	-	.	.	.	.

Source: PubChem (The Scripps Research Institute Molecular Screening Center)
